# Published values gathered from unrelated publications.
# Protocols differ between the studies behind these lines.
# Target: Inhibitor of nuclear factor kappa-B kinase subunit epsilon (IKBKE, Homo sapiens, UniProt Q14164)
# Read-out: enzyme activity
# One construct used (Q14164 1-716): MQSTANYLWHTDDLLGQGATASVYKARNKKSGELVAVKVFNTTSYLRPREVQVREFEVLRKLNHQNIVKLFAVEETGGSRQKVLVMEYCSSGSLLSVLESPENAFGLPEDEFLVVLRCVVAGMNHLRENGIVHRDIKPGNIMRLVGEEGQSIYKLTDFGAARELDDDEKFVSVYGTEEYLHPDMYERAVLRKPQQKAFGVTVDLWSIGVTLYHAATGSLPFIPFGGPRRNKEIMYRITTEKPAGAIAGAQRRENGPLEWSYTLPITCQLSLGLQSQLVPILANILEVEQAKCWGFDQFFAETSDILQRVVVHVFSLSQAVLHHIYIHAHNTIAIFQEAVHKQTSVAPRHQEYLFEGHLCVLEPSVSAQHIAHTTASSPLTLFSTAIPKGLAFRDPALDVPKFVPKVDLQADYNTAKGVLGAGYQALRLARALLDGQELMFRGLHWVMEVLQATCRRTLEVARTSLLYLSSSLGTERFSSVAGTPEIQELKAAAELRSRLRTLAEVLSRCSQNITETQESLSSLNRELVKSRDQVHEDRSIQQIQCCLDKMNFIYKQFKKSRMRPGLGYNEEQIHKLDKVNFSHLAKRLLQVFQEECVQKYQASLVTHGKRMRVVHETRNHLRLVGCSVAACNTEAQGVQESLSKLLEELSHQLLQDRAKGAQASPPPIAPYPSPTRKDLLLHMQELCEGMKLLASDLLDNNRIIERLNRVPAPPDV
Compound,mode,technique,tested at,remaining activity
FC(F)c1nc2ccccc2n1-c1nc(N2CCOCC2)nc(N2CCOCC2)n1,inhibitor,,10 µM,84%
Nc1ncnc2occ(-c3ccc(NC(=O)Nc4cc(C(F)(F)F)ccc4F)cc3)c12,inhibitor,,20 µM,12%
Cc1sc(C(=O)NC2COC2)cc1-n1cc(NC(=O)Nc2c(F)cccc2Cl)cn1,inhibitor,,10 µM,116%
CC(C)(C)c1nc2c(s1)c1nc(N)ncc1c1ccc(NS(=O)(=O)c3c(F)cccc3F)c(F)c12,inhibitor,radiometric,1 µM,90%
O=C(Nc1cnn(-c2csc(C(=O)NC3COC3)c2)c1)Nc1c(F)cccc1Cl,inhibitor,,5 µM,96.8%
Brc1cnc(Nc2cccc(CN3CCOCC3)c2)nc1NCCc1c[nH]cn1,inhibitor,radiometric,1 µM,36%
COc1cc(Nc2cnc(C#N)c(O[C@H](C)CN(C)C)n2)ncc1-c1cnn(C)c1,inhibitor,radiometric,10 µM,84%
Cc1nn(CC(F)(F)F)cc1Nc1ncc(C2CC2)c(NCCc2c[nH]cn2)n1,inhibitor,radiometric,1 µM,95%
CCN(CC)CCNC(=O)c1c(C)[nH]c(/C=C2\C(=O)Nc3ccc(Cl)cc32)c1C,inhibitor,,0.5 µM,29.4%
NS(=O)(=O)c1ccc(CNc2ccnc(Nc3cccc(CN4CCOCC4)c3)n2)cc1,inhibitor,radiometric,1 µM,78%
Cc1ccc(C(=O)Nc2ccc(CN3CCN(C)CC3)c(C(F)(F)F)c2)cc1C#Cc1cnc2cccnn12,inhibitor,,23.5 nM,99%
NS(=O)(=O)c1ccc(CNc2nc(Nc3cccc(CN4CCOCC4)c3)ncc2Br)cc1,inhibitor,radiometric,1 µM,32%
Clc1ccc(Nc2nnc(Cc3ccncc3)c3ccccc23)cc1,,,0.5 µM,95.7%
c1cc(CN2CCOCC2)cc(Nc2ncc(C3CC3)c(NCCc3c[nH]cn3)n2)c1,inhibitor,radiometric,1 µM,55%
O=C1NC(=O)c2cc(Nc3ccc(F)cc3)c(Nc3ccc(F)cc3)cc21,inhibitor,,0.5 µM,100%
